What was measured:
MT4 [1] = experiment: In vitro inhibitory activity for cytopathicities induced by HIV-1III B against MT-4 cells.; assay type: functional, cell-based; settings: Homo sapiens
Method in brief: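 Exponentially growing MT-4 cells were pelleted (140g, 5 min), infected in a small volume of RPMI-1640 with 100 TCID50 HIV-1 IIIB for 1 h, washed, and plated at 2.5 × 10⁴ cells/well with serial oligonucleotide dilutions. Viability was read by MTT at day 6. IC50 was taken from dose-response curves, as the mean of duplicate or quadruplicate ± SD.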

MT4 [2] = experiment: Cytotoxicity was measured against MT-4 cells using MTT assay.; assay type: functional; settings: Homo sapiens

Cc1cn([C@H]2C[C@H](OP(=O)(O)OC[C@H]3O[C@@H](n4cnc5c(=O)[nH]c(N)nc54)C[C@@H]3OP(=O)(O)OC[C@H]3O[C@@H](n4cnc5c(=O)[nH]c(N)nc54)C[C@@H]3OP(=O)(O)OC[C@H]3O[C@@H](n4cnc5c(=O)[nH]c(N)nc54)C[C@@H]3OP(=O)(O)OC[C@H]3O[C@@H](n4cnc5c(N)ncnc54)C[C@@H]3OP(=O)(O)OC[C@H]3O[C@@H](n4cnc5c(=O)[nH]c(N)nc54)C[C@@H]3O)[C@@H](COC(c3ccccc3)(c3ccccc3)c3ccccc3)O2)c(=O)[nH]c1=O
IC50 (MT4 [1]): 0.8 µM
CC50 (MT4 [2]): 23 µM

Cc1cn([C@H]2C[C@H](OP(=O)(O)OC[C@H]3O[C@@H](n4cnc5c(O)nc(N)nc54)C[C@@H]3O)[C@@H](COCc3ccc(OCc4ccccc4)c(OCc4ccccc4)c3)O2)c(=O)[nH]c1=O
IC50 (MT4 [1]): > 100 µM
CC50 (MT4 [2]): > 100 µM

Cc1cn([C@H]2C[C@H](OP(=O)(O)OC[C@H]3O[C@@H](n4cnc5c(=O)[nH]c(N)nc54)C[C@@H]3OP(=O)(O)OC[C@H]3O[C@@H](n4cnc5c(=O)[nH]c(N)nc54)C[C@@H]3OP(=O)(O)OC[C@H]3O[C@@H](n4cnc5c(=O)[nH]c(N)nc54)C[C@@H]3OP(=O)(O)OC[C@H]3O[C@@H](n4cnc5c(N)ncnc54)C[C@@H]3OP(=O)(O)OC[C@H]3O[C@@H](n4cnc5c(=O)[nH]c(N)nc54)C[C@@H]3O)[C@@H](COCc3ccc4ccccc4c3)O2)c(=O)[nH]c1=O
IC50 (MT4 [1]): 2 µM
CC50 (MT4 [2]): > 40 µM

Cc1cn([C@H]2C[C@H](OP(=O)(O)OC[C@H]3O[C@@H](n4cnc5c(=O)[nH]c(N)nc54)C[C@@H]3OP(=O)(O)OC[C@H]3O[C@@H](n4cnc5c(=O)[nH]c(N)nc54)C[C@@H]3OP(=O)(O)OC[C@H]3O[C@@H](n4cnc5c(=O)[nH]c(N)nc54)C[C@@H]3OP(=O)(O)OC[C@H]3O[C@@H](n4cnc5c(N)ncnc54)C[C@@H]3OP(=O)(O)OC[C@H]3O[C@@H](n4cnc5c(=O)[nH]c(N)nc54)C[C@@H]3O)[C@@H](COCc3ccc(OCc4ccccc4)c(OCc4ccccc4)c3)O2)c(=O)[nH]c1=O
IC50 (MT4 [1]): 0.37 µM
CC50 (MT4 [2]): > 40 µM

Cc1cn([C@H]2C[C@H](OP(=O)(O)OC[C@H]3O[C@@H](n4cnc5c(=O)[nH]c(N)nc54)C[C@@H]3OP(=O)(O)OC[C@H]3O[C@@H](n4cnc5c(=O)[nH]c(N)nc54)C[C@@H]3OP(=O)(O)OC[C@H]3O[C@@H](n4cnc5c(=O)[nH]c(N)nc54)C[C@@H]3OP(=O)(O)OC[C@H]3O[C@@H](n4cnc5c(N)ncnc54)C[C@@H]3OP(=O)(O)OC[C@H]3O[C@@H](n4cnc5c(=O)[nH]c(N)nc54)C[C@@H]3O)[C@@H](COCc3ccc4ccc5cccc6ccc3c4c56)O2)c(=O)[nH]c1=O
IC50 (MT4 [1]): 1.8 µM
CC50 (MT4 [2]): > 40 µM

Cc1cn([C@H]2C[C@H](OP(=O)(O)OC[C@H]3O[C@@H](n4cnc5c(O)nc(N)nc54)C[C@@H]3OP(=O)(O)OC[C@H]3O[C@@H](n4cnc5c(O)nc(N)nc54)C[C@@H]3OP(=O)(O)OC[C@H]3O[C@@H](n4cnc5c(O)nc(N)nc54)C[C@@H]3OP(=O)(O)OC[C@H]3O[C@@H](n4cnc5c(N)ncnc54)C[C@@H]3O)[C@@H](COCc3ccc(OCc4ccccc4)c(OCc4ccccc4)c3)O2)c(=O)[nH]c1=O
IC50 (MT4 [1]): 1.9 µM
CC50 (MT4 [2]): > 40 µM

Cc1cn([C@H]2C[C@H](OP(=O)(O)OC[C@H]3O[C@@H](n4cnc5c(=O)[nH]c(N)nc54)C[C@@H]3OP(=O)(O)OC[C@H]3O[C@@H](n4cnc5c(=O)[nH]c(N)nc54)C[C@@H]3OP(=O)(O)OC[C@H]3O[C@@H](n4cnc5c(=O)[nH]c(N)nc54)C[C@@H]3OP(=O)(O)OC[C@H]3O[C@@H](n4cnc5c(N)ncnc54)C[C@@H]3OP(=O)(O)OC[C@H]3O[C@@H](n4cnc5c(=O)[nH]c(N)nc54)C[C@@H]3O)[C@@H](COCc3ccccc3)O2)c(=O)[nH]c1=O
IC50 (MT4 [1]): > 40 µM
CC50 (MT4 [2]): > 40 µM

Cc1cn([C@H]2C[C@H](OP(=O)(O)OC[C@H]3O[C@@H](n4cc(C)c(=O)[nH]c4=O)C[C@@H]3OP(=O)(O)OC[C@H]3O[C@@H](n4cnc5c(O)nc(N)nc54)C[C@@H]3OP(=O)(O)OC[C@H]3O[C@@H](n4cnc5c(O)nc(N)nc54)C[C@@H]3O)[C@@H](COCc3ccc(OCc4ccccc4)c(OCc4ccccc4)c3)O2)c(=O)[nH]c1=O
IC50 (MT4 [1]): > 50 µM
CC50 (MT4 [2]): 33 µM

Cc1cn([C@H]2C[C@H](OP(=O)(O)OC[C@H]3O[C@@H](n4cnc5c(=O)[nH]c(N)nc54)C[C@@H]3OP(=O)(O)OC[C@H]3O[C@@H](n4cnc5c(=O)[nH]c(N)nc54)C[C@@H]3OP(=O)(O)OC[C@H]3O[C@@H](n4cnc5c(=O)[nH]c(N)nc54)C[C@@H]3OP(=O)(O)OC[C@H]3O[C@@H](n4cnc5c(N)ncnc54)C[C@@H]3OP(=O)(O)OC[C@H]3O[C@@H](n4cnc5c(=O)[nH]c(N)nc54)C[C@@H]3O)[C@@H](COCc3cc(OCc4ccccc4)cc(OCc4ccccc4)c3)O2)c(=O)[nH]c1=O
IC50 (MT4 [1]): 0.49 µM
CC50 (MT4 [2]): > 40 µM

Cc1cn([C@H]2C[C@H](OP(=O)(O)OC[C@H]3O[C@@H](n4cnc5c(O)nc(N)nc54)C[C@@H]3OP(=O)(O)OC[C@H]3O[C@@H](n4cnc5c(O)nc(N)nc54)C[C@@H]3OP(=O)(O)OC[C@H]3O[C@@H](n4cnc5c(O)nc(N)nc54)C[C@@H]3O)[C@@H](COCc3ccc(OCc4ccccc4)c(OCc4ccccc4)c3)O2)c(=O)[nH]c1=O
IC50 (MT4 [1]): 4.6 µM
CC50 (MT4 [2]): > 40 µM

Cc1cn([C@H]2C[C@H](OP(=O)(O)OC[C@H]3O[C@@H](n4cnc5c(=O)[nH]c(N)nc54)C[C@@H]3OP(=O)(O)OC[C@H]3O[C@@H](n4cnc5c(=O)[nH]c(N)nc54)C[C@@H]3OP(=O)(O)OC[C@H]3O[C@@H](n4cnc5c(=O)[nH]c(N)nc54)C[C@@H]3OP(=O)(O)OC[C@H]3O[C@@H](n4cnc5c(=O)[nH]c(N)nc54)C[C@@H]3OP(=O)(O)OC[C@H]3O[C@@H](n4cnc5c(=O)[nH]c(N)nc54)C[C@@H]3O)[C@@H](COCc3ccc(OCc4ccccc4)c(OCc4ccccc4)c3)O2)c(=O)[nH]c1=O
IC50 (MT4 [1]): 0.26 µM
CC50 (MT4 [2]): > 40 µM

Source: ChEMBL document CHEMBL1131099, “Biologically active oligodeoxyribonucleotides. 5. 5'-End-substituted d(TGGGAG) possesses anti-human immunodeficiency virus type 1 activity by forming a G-quadruplex structure” (J Med Chem, 1998)
